Values after ≈ are worked out from the molar mass of the structure shown.
Assays:
[1] = Aqueous solubility of the compound; assay type: physicochemical
Summary of the method: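 Solubility measured in water, with each compound tested as amorphous material.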

[2] = Partition coefficient, log P of the compound; assay type: physicochemical; details: octanol/water
Cytochrome P450 3A4 = Cytochrome P450 3A4 (Homo sapiens, UniProt P08684); test: (§1) Inhibition of recombinant CYP3A4 (unknown origin); assay type: ADME
Cytochrome P450 3A4, sequence (P08684 whole entry): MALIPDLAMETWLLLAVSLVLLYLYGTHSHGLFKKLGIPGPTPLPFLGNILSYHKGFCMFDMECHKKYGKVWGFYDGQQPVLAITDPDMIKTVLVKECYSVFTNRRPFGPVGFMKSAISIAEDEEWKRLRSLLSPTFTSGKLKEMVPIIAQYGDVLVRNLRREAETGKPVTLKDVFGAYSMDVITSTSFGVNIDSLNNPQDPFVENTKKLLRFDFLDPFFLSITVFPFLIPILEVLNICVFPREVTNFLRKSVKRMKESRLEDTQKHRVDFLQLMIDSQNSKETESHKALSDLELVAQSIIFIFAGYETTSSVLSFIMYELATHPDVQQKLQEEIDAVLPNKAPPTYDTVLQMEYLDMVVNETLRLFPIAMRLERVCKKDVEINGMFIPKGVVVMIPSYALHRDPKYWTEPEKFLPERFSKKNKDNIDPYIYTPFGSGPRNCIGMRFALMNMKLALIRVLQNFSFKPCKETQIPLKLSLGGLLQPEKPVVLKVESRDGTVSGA

[3] = Half life in rat liver microsomes; assay type: ADME, microsome
Cytochrome P450 2D6 = Cytochrome P450 2D6 (Homo sapiens, UniProt P10635); test: Inhibition of CYP2D6 (unknown origin); assay type: ADME
Cytochrome P450 2D6, sequence (P10635 whole entry): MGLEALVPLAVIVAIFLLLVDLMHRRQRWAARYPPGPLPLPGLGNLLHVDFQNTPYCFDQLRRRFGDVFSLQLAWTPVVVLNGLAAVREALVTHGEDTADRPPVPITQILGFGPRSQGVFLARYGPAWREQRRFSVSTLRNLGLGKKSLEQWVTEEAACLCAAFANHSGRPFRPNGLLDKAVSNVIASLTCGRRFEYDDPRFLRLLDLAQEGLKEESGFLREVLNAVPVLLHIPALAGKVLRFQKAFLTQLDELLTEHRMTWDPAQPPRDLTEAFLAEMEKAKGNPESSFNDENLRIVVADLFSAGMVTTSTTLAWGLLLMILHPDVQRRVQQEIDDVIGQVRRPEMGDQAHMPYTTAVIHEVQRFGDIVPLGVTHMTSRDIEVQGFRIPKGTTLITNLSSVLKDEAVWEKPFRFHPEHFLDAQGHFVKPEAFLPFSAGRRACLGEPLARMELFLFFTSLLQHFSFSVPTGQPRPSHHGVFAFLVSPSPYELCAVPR

[4] = Half life in cynomolgus monkey liver microsomes; assay type: ADME, Macaca fascicularis, microsome
[5] = Half life in human liver microsomes; assay type: ADME, microsome
Cytochrome P450 2C9 = Cytochrome P450 2C9 (Homo sapiens, UniProt P11712); test: (§2) Inhibition of CYP2C9 (unknown origin); assay type: ADME
Cytochrome P450 2C9, sequence (P11712 whole entry): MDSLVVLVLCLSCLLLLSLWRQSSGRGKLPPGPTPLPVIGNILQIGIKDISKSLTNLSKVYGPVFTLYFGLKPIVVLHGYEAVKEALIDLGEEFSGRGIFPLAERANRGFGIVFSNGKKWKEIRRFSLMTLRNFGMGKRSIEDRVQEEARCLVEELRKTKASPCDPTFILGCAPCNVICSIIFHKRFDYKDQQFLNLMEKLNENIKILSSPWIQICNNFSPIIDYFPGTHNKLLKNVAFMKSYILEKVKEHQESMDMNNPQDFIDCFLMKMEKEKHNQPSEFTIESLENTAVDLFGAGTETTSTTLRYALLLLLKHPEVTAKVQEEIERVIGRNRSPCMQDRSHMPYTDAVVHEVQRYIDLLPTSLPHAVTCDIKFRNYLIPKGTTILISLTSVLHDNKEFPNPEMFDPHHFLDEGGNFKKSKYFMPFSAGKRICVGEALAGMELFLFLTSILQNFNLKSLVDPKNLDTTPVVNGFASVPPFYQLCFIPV

[6] = Clearance in iv dosed cynomolgus monkey; assay type: ADME, organism-based, Macaca fascicularis; details: in vivo
hERG = hERG (Homo sapiens, UniProt Q12809); test: Inhibition of human ERG at 10 uM by patch clamp assay relative to control
hERG, sequence (Q12809 whole entry): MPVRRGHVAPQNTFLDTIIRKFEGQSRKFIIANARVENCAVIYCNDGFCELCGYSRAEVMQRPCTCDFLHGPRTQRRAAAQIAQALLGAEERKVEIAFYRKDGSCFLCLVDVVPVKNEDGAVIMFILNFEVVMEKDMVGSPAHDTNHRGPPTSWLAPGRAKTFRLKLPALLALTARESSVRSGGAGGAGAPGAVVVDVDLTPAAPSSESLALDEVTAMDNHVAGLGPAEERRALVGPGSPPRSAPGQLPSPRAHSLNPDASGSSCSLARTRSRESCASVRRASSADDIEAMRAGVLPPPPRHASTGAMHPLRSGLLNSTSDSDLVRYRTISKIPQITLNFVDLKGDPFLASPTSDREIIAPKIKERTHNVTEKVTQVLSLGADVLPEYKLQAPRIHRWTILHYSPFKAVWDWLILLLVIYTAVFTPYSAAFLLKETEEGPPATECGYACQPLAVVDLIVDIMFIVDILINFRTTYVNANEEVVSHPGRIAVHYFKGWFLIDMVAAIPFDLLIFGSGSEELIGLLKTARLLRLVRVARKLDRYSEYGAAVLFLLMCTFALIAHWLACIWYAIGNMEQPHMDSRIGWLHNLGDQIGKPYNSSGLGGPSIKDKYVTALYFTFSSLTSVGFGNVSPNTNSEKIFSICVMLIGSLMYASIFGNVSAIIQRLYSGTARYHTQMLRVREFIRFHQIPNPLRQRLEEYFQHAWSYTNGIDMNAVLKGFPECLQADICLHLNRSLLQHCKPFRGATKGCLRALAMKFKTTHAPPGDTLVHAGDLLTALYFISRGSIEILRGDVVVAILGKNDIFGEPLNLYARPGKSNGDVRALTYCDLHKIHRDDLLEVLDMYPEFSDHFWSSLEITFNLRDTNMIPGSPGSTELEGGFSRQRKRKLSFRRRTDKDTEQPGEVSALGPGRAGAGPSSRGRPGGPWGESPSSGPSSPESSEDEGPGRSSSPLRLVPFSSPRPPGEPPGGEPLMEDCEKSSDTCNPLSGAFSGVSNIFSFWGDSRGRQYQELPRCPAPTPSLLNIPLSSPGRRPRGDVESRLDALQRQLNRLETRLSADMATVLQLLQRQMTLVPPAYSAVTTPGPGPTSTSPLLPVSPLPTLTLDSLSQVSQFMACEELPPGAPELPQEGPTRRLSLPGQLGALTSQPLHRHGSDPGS

[7] = Mean residence time in po dosed cynomolgus monkey; assay type: ADME, organism-based, Macaca fascicularis; details: in vivo
Cynomolgus monkey = test: Dose normalized AUC in iv dosed cynomolgus monkey; assay type: ADME, organism-based, Macaca fascicularis; details: in vivo
[8] = Oral bioavailability in cynomolgus monkey; assay type: ADME, organism-based, Macaca fascicularis; details: in vivo
[9] = Mean residence time in iv dosed cynomolgus monkey; assay type: ADME, organism-based, Macaca fascicularis; details: in vivo
[10] = Volume of distribution at steady state in iv dosed cynomolgus monkey; assay type: ADME, organism-based, Macaca fascicularis; details: in vivo, read-out: Vdss
CYP3A4 = CYP3A4 (Homo sapiens, UniProt P08684); test: as §1; assay type: ADME; details: recombinant CYP3A4
CYP3A4, sequence (P08684 whole entry): as the sequence (P08684 whole entry) above

CYP2C9 = CYP2C9 (Homo sapiens, UniProt P11712); test: as §2; assay type: ADME
CYP2C9, sequence (P11712 whole entry): as the sequence (P11712 whole entry) above

[11] = Oral bioavailability in rat; assay type: ADME, organism-based; details: in vivo
[12] = Clearance in iv dosed rat; assay type: ADME, organism-based; details: in vivo
[13] = Mean residence time in iv dosed rat; assay type: ADME, organism-based; details: in vivo
[14] = molecular target: Voltage-gated inwardly rectifying potassium channel KCNH2 (Homo sapiens, UniProt Q12809); test: Inhibition of human ERG
Voltage-gated inwardly rectifying potassium channel KCNH2, sequence (Q12809 whole entry): as the sequence (Q12809 whole entry) above

[15] = aqueous medium, read-out: solubility

SMILES	IC50 (Cytochrome P450 3A4) [µM]	half-life [3] [min]	IC50 (Cytochrome P450 2D6) [µM]	half-life [4] [min]	half-life [5] [min]	other results
C[C@@H](c1ccc(-c2ccc(F)cc2F)cc1)N1CC[C@](CCO)(c2ccc(F)cc2)OC1=O	–	–	–	–	–	solubility ([1]; buffer, BLD = below limit of detection): Bld; logP [2]: 4.2
C[C@@H](c1ccc(Br)cc1)N1CC[C@](CC(C)(C)O)(c2ccc(F)cc2)OC1=O	3.5	53	–	–	–	–
C[C@@H](c1ccc(-c2ccc3ncnn3c2)cc1)N1CC[C@](CC(C)(C)O)(c2ccccc2)OC1=O	10	> 90	> 50	> 45	> 90	IC50 (Cytochrome P450 2C9): > 50 µM
C[C@@H](c1ccc(-c2ccc(=O)n(C)c2)cc1)N1CC[C@](CCCO)(c2ccccc2)OC1=O	10.5	–	–	–	–	–
C[C@@H](c1ccc(-c2ccc(=O)n(C)c2)cc1)N1CC[C@](CC(C)(C)O)(c2ccccc2)OC1=O	–	> 90	> 50	> 90	> 90	clearance [6]: 11 mL/min/kg; inhibition at 10 µM (hERG): < 10%; MRT [7]: 288 min; AUC/dose (Cynomolgus monkey): 1770 nM·h; bioavailability [8]: 39%; MRT [9]: 162 min; Vd [10]: 1.7 L/kg
C[C@@H](c1ccc(-c2ccccn2)cc1)N1CC[C@](CCCO)(c2ccccc2)OC1=O	23	–	–	–	–	–
C[C@@H](c1ccc(-c2ccc(=O)n(C)n2)cc1)N1CC[C@](CC(C)(C)O)(c2ccccc2)OC1=O	> 50	> 90	> 50	> 45	> 90	inhibition at 10 µM (hERG): 50%; IC50 (Cytochrome P450 2C9): > 50 µM
Cc1cnc(-c2ccc([C@H](C)N3CC[C@](CC(C)(C)O)(c4ccccc4)OC3=O)cc2)cn1	> 50	16	> 50	38	> 90	IC50 (Cytochrome P450 2C9): 33 µM
COc1ccc(-c2ccc([C@H](C)N3CC[C@](CCCO)(c4ccccc4)OC3=O)cc2)cn1	> 30	–	–	–	–	–
COc1ccc(-c2ccc([C@H](C)N3CC[C@](CC(C)(C)O)(c4ccccc4)OC3=O)cc2)cn1	–	–	> 50	–	–	–
C[C@@H](c1ccc(-c2cccnc2)cc1)N1CC[C@](CCCO)(c2ccccc2)OC1=O	2.1	–	–	–	–	–
Cc1cc(-c2ccc([C@H](C)N3CC[C@](CC(C)(C)O)(c4ccccc4)OC3=O)cc2)cc(C)n1	–	> 45	> 50	38	> 45	IC50 (CYP3A4): > 50 µM
C[C@@H](c1ccc(Br)cc1)N1CC[C@](CC(C)(C)C#N)(c2ccc(F)cc2)OC1=O	–	20.3	–	–	–	–
Cc1ccc(-c2ccc([C@H](C)N3CC[C@](CC(C)(C)O)(c4ccccc4)OC3=O)cc2)nn1	–	> 45	> 50	> 45	> 90	clearance [6]: 5.2 mL/min/kg; inhibition at 10 µM (hERG): < 10%; MRT [7]: 318 min; AUC/dose (Cynomolgus monkey): 3330 nM·h; bioavailability [8]: 70%; MRT [9]: 288 min; IC50 (CYP3A4): > 50 µM; Vd [10]: 1.5 L/kg; IC50 (CYP2C9): > 50 µM
C[C@@H](c1ccc(OC(F)(F)F)cc1)N1CC[C@](CCC(N)=O)(c2ccc(F)cc2)OC1=O	–	> 60	–	–	–	–
Cc1cc(-c2ccc([C@H](C)N3CC[C@](CCCO)(c4ccccc4)OC3=O)cc2)cc(C)n1	> 30	13	–	–	–	–

SMILES	IC50 (Cytochrome P450 3A4) [µM]	half-life [3] [min]	IC50 (Cytochrome P450 2D6) [µM]	half-life [4] [min]	half-life [5] [min]	other results
C[C@@H](c1ccc(-c2cncc(F)c2)cc1)N1CC[C@](CCCO)(c2ccccc2)OC1=O	11	–	–	–	–	–
Cc1ccc([C@H](C)N2CC[C@](CCC(N)=O)(c3ccc(F)cc3)OC2=O)cc1	–	7.1	–	–	–	–
C[C@@H](c1ccc(-c2ccc(C(N)=O)cn2)cc1)N1CC[C@](CC(C)(C)O)(c2ccccc2)OC1=O	–	> 45	> 50	> 45	> 90	IC50 (CYP3A4): > 50 µM; IC50 (CYP2C9): > 50 µM; bioavailability [11]: 15%
C[C@@H](c1ccc(OC(F)F)cc1)N1CC[C@](CCC(N)=O)(c2ccccc2)OC1=O	> 30	50.6	–	–	> 90	solubility [1, 15]: 1500 µg/mL (≈ 3580 µM); clearance [12]: 91 mL/min/kg; MRT [13]: 33 min; bioavailability [11]: 51%
C[C@@H](c1ccc(OC(F)F)cc1)N1CC[C@](CC(C)(C)O)(c2ccc(F)cc2)OC1=O	6.6	> 60	–	–	–	–
C[C@@H](c1ccc(-c2ccc(C#N)cn2)cc1)N1CC[C@](CC(C)(C)O)(c2ccccc2)OC1=O	–	> 90	> 50	> 90	> 90	–
C[C@@H](c1ccc(Br)cc1)N1CC[C@](CCCNS(C)(=O)=O)(c2ccc(F)cc2)OC1=O	–	11.4	–	–	–	–
C[C@@H](c1ccc(-c2ccc(F)cn2)cc1)N1CC[C@](CC(C)(C)O)(c2ccccc2)OC1=O	–	> 45	> 50	> 45	> 45	–
C[C@@H](c1ccc(Br)cc1)N1CC[C@](CCC(N)=O)(c2ccc(F)cc2)OC1=O	> 30	36.1	–	–	> 90	solubility [1, 15]: 300 µg/mL (≈ 668 µM); clearance [12]: 49 mL/min/kg; MRT [13]: 72 min; bioavailability [11]: 42%; IC50 [14]: 6.3 µM
COc1ccc([C@H](C)N2CC[C@](CCC(N)=O)(c3ccc(F)cc3)OC2=O)cc1	–	9	–	–	–	–
C[C@@H](c1ccc(OC(F)F)cc1)N1CC[C@](CCC(N)=O)(c2ccc(F)cc2)OC1=O	27	> 60	–	–	> 90	solubility [1, 15]: 460 µg/mL (≈ 1050 µM); clearance [12]: 67 mL/min/kg; MRT [13]: 50.4 min; bioavailability [11]: 77%; IC50 [14]: 5.3 µM
C[C@@H](c1ccc(-c2ccncc2)cc1)N1CC[C@](CCCO)(c2ccccc2)OC1=O	1.8	–	–	–	–	–
C[C@@H](c1ccc(Br)cc1)N1CC[C@](CCO)(c2ccc(F)cc2)OC1=O	> 30	25	–	–	–	–
C[C@@H](c1ccc(OC(F)F)cc1)N1CC[C@](CC(C)(C)O)(c2ccccc2)OC1=O	10	> 60	–	–	> 90	solubility [1, 15]: 260 µg/mL (≈ 620 µM); clearance [12]: 23 mL/min/kg; MRT [13]: 50.4 min; bioavailability [11]: 57%
Cc1ncc(-c2ccc([C@H](C)N3CC[C@](CC(C)(C)O)(c4ccccc4)OC3=O)cc2)cn1	–	> 90	> 50	> 90	> 90	clearance [6]: 8.1 mL/min/kg; inhibition at 10 µM (hERG): 12%; MRT [7]: 288 min; AUC/dose (Cynomolgus monkey): 2070 nM·h; bioavailability [8]: 96%; MRT [9]: 210 min; IC50 (CYP3A4): > 50 µM; Vd [10]: 1.7 L/kg; IC50 (CYP2C9): > 50 µM

From ChEMBL document CHEMBL4033714, “Discovery of BI 135585, an in vivo efficacious oxazinanone-based 11β hydroxysteroid dehydrogenase type 1 inhibitor” (Bioorg Med Chem, 2017)
